This is an account of results in ChEMBL document CHEMBL1667831, “Synthesis and biological evaluation of 2-aminoimidazole/carbamate hybrid anti-biofilm and anti-microbial agents” (Bioorg Med Chem Lett, 2011).

Bounds are passed on as bounds.

For data set [1], the system named is Acinetobacter baumannii. Description: Antibacterial activity against Acinetobacter baumannii ATCC 19606. The data set is classed as functional. As to conditions: ATCC 19606 = CIP 70.34 = JCM 6841. Summed up: (§1)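 MIC, the minimum inhibitory concentration, measured against planktonic bacteria.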
Data set [2] has as its system Pseudomonas aeruginosa. Description: Antibacterial activity against Pseudomonas aeruginosa PA14. The format is functional.
Data set [3] deals with Staphylococcus aureus. Description: Antibacterial activity against methicillin-resistant Staphylococcus aureus. The data set is classed as functional. The gist of the method:
as §1

The test system of data set [4] is Acinetobacter baumannii. Put plainly: Antibacterial activity against multi-drug resistant Acinetobacter baumannii ATCC BAA-1605. The data set is classed as functional. Summed up: as §1
Data set [5] relates to Staphylococcus aureus. Description: Antibacterial activity against Staphylococcus aureus ATCC 29213. The data set is classed as functional. Summed up:
as §1

Data set [6] has as its system Pseudomonas aeruginosa. Description: Antibiofilm activity against Pseudomonas aeruginosa PA14. The data set is classed as functional, organism-based. The gist of the method: (§2)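 Crystal violet reporter assay of biofilm formation, run as a dose-response. IC50 is the concentration inhibiting 50% of biofilm formation. Highest concentration tested 200 µM.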
A short description of data set [7]: Cytotoxicity against sheep RBC assessed hemolysis. The data set is classed as cell-based, Ovis aries, Erythrocyte. The note with it: sheep red blood cells, read-out: HD50 (the source's name). Summed up:
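Red blood cell hemolysis assay using defibrinated sheep blood. HD50 is the concentration at which 50% hemolysis is observed.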

Data set [8] has as its system Acinetobacter baumannii. Put plainly: Antibiofilm activity against Acinetobacter baumannii ATCC 19606. The data set is classed as functional, organism-based. As to conditions: ATCC 19606 = CIP 70.34 = JCM 6841. The gist of the method: as §2
Data set [9] has as its system Acinetobacter baumannii. Put plainly: Antibiofilm activity against Acinetobacter baumannii ATCC 19606 assessed as biofilm dispersal. The note with it: ATCC 19606 = CIP 70.34 = JCM 6841. The format is functional, organism-based. Summed up:
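Dispersal of pre-formed A. baumannii biofilms, run as a dose-response. EC50 values are reported for dispersal.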

Data set [10] deals with Staphylococcus aureus. Put plainly: Antibiofilm activity against Staphylococcus aureus ATCC 29213 assessed as biofilm dispersal. The data set is classed as functional, organism-based. Summed up:
(§3)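 Dispersal of pre-formed biofilms, tested in dose-response. The value reported is EC50.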

Data set [11] deals with Staphylococcus aureus. Description: Antibiofilm activity against methicillin-resistant Staphylococcus aureus assessed as biofilm dispersal. The data set is classed as functional, organism-based. The gist of the method:
as §3

Data set [12] deals with Staphylococcus aureus. Put plainly: Antibiofilm activity against methicillin-resistant Staphylococcus aureus. The format is functional, organism-based. Summed up: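 Biofilm inhibition dose-response study. Biofilm formation is quantified with a crystal violet reporter assay. IC50 is the concentration that inhibits 50% of biofilm formation.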

What is called MIC is the lowest concentration found to suppress growth. A low value points to inhibition by little substance. For orientation: IC50 means the concentration at which inhibition is half-maximal. A low value points to inhibition by little substance. For the compound `CC(C)[C@@H]1CC[C@@H](C)C[C@H]1OC(=O)NCCCCCCc1c[nH]c(N)n1.Cl`, the MIC in the data set on Acinetobacter baumannii [1] is 16 µg/mL; in the data set on Pseudomonas aeruginosa [2], 64 µg/mL; against Staphylococcus aureus [3] it was 8 µg/mL; against Acinetobacter baumannii [4], 16 µg/mL; with Staphylococcus aureus [5] it was 8 µg/mL. The concentration for half-maximal inhibition (IC50) with Pseudomonas aeruginosa [6] stood at 18 µM. Further, the HC50 in [7] is 229 µM.
Broadly, the EC50 is the concentration that produces a half-maximal response. Consider `CC(C)[C@@H]1CC[C@@H](C)C[C@H]1OC(=O)N(CCCCCCc1cn(CCCCCc2c[nH]c(N)n2)nn1)CCc1ccccn1.Cl`, for which the MIC in the data set with Acinetobacter baumannii [1] was 16 µg/mL; against Pseudomonas aeruginosa [2], > 128 µg/mL; in the data set with Staphylococcus aureus [3] it was 8 µg/mL; in the data set on Acinetobacter baumannii [4], 16 µg/mL; against Staphylococcus aureus [5] it was 4 µg/mL. Moreover, the values for the half-inhibitory concentration (IC50) with Acinetobacter baumannii [8] and in the data set on Pseudomonas aeruginosa [6] were 19.2 µM and > 200 µM, respectively. The EC50 in the data set with Acinetobacter baumannii [9] is 37.5 µM; in the data set with Staphylococcus aureus [10], > 200 µM; with Staphylococcus aureus [11], > 200 µM. Moreover, the HC50 in data set [7] amounted to 93.8 µM.
Consider `CC(=O)NCCCCCCc1cn(CCCCCc2c[nH]c(N)n2)nn1.Cl`, for which the MIC in the data set with Acinetobacter baumannii [1], against Pseudomonas aeruginosa [2], against Staphylococcus aureus [3], against Acinetobacter baumannii [4] and in the data set with Staphylococcus aureus [5] was > 128 µg/mL each time. For the same compound, the half-maximal inhibitory concentration (IC50) in the data set with Acinetobacter baumannii [8], with Pseudomonas aeruginosa [6] and with Staphylococcus aureus [12] was > 200 µM each time. In addition, the HC50 in data set [7] was > 800 µM.
On to `CC(C)[C@@H]1CC[C@@H](C)C[C@H]1OC(=O)NCCCn1cc(CCCCCc2c[nH]c(N)n2)nn1.Cl`, for which the MIC in the data set with Acinetobacter baumannii [1] is 64 µg/mL; against Pseudomonas aeruginosa [2] it was 64 µg/mL; in the data set on Staphylococcus aureus [3], 16 µg/mL; against Acinetobacter baumannii [4] it was 64 µg/mL; against Staphylococcus aureus [5], 16 µg/mL. Also, the results for the concentration for half-maximal inhibition (IC50) with Pseudomonas aeruginosa [6] and in the data set on Staphylococcus aureus [12] were 40.3 µM and 20.5 µM, respectively. Also, the HC50 in data set [7] was found to be 318 µM.
As for `CC(C)[C@@H]1CC[C@@H](C)C[C@H]1OC(=O)N(CCCCCCc1cn(CCCCCCc2c[nH]c(N)n2)nn1)CCc1ccccn1.Cl`, the minimal inhibitory concentration (MIC) in the data set with Acinetobacter baumannii [1] is 32 µg/mL; in the data set with Pseudomonas aeruginosa [2], > 128 µg/mL; in the data set with Staphylococcus aureus [3], 4 µg/mL; against Acinetobacter baumannii [4], > 128 µg/mL; in the data set with Staphylococcus aureus [5] it was 4 µg/mL. The IC50 with Acinetobacter baumannii [8] was 18.4 µM; with Pseudomonas aeruginosa [6], > 200 µM. In addition, in [7], the HC50 was 46 µM.
With `CC(C)[C@@H]1CC[C@@H](C)C[C@H]1OC(=O)N(CCCCCCc1cn(CCCCCCCc2c[nH]c(N)n2)nn1)CCc1ccccn1.Cl`, the MIC in the data set with Acinetobacter baumannii [1] is > 128 µg/mL; in the data set on Pseudomonas aeruginosa [2], > 128 µg/mL; against Staphylococcus aureus [3] it was 4 µg/mL; against Acinetobacter baumannii [4], > 128 µg/mL; in the data set on Staphylococcus aureus [5], 4 µg/mL. For the same compound, the half-inhibitory concentration (IC50) with Acinetobacter baumannii [8] is 16.7 µM; in the data set on Pseudomonas aeruginosa [6], > 200 µM. Besides, the concentration giving a half-maximal response (EC50) in the data set with Acinetobacter baumannii [9] came out at 20.6 µM; in the data set on Staphylococcus aureus [10] it was 32.5 µM; in the data set with Staphylococcus aureus [11] it was 38.1 µM. Besides, in data set [7], the HC50 is 42.7 µM.
As for `CC(C)[C@@H]1CC[C@@H](C)C[C@H]1OC(=O)NCCn1cc(CCCCCc2c[nH]c(N)n2)nn1.Cl`, the MIC is 64 µg/mL with Acinetobacter baumannii [1]; > 128 µg/mL against Pseudomonas aeruginosa [2]; 64 µg/mL in the data set on Staphylococcus aureus [3]; 128 µg/mL against Acinetobacter baumannii [4]; 16 µg/mL against Staphylococcus aureus [5]. For the same compound, the IC50 with Acinetobacter baumannii [8] was 94.9 µM; in the data set with Pseudomonas aeruginosa [6] it was 58.7 µM; in the data set on Staphylococcus aureus [12], 29.9 µM. Besides, the HC50 in data set [7] was determined as 474 µM.
As for `CC(C)[C@@H]1CC[C@@H](C)C[C@H]1OC(=O)NCCCCCCCc1c[nH]c(N)n1.Cl`, the minimal inhibitory concentration (MIC) with Acinetobacter baumannii [1] was 8 µg/mL; in the data set on Pseudomonas aeruginosa [2] it was 64 µg/mL; with Staphylococcus aureus [3] it was 8 µg/mL; in the data set on Acinetobacter baumannii [4] it was 8 µg/mL; in the data set with Staphylococcus aureus [5], 8 µg/mL. This compound displayed a half-inhibitory concentration (IC50) with Acinetobacter baumannii [8] of 16.7 µM. Further, the concentration for a half-maximal effect (EC50) is 68.3 µM in the data set on Acinetobacter baumannii [9], 38.8 µM in the data set with Staphylococcus aureus [10] and 53.5 µM with Staphylococcus aureus [11]. The HC50 in [7] amounted to 474 µM.
As to `CC(C)[C@@H]1CC[C@@H](C)C[C@H]1OC(=O)NCCCCCc1c[nH]c(N)n1.Cl`, the minimum inhibitory concentration (MIC) against Acinetobacter baumannii [1], against Pseudomonas aeruginosa [2], against Staphylococcus aureus [3], against Acinetobacter baumannii [4] and with Staphylococcus aureus [5] was 32 µg/mL each time. For the same compound, the IC50 was 19.2 µM in the data set with Acinetobacter baumannii [8] and 18 µM in the data set on Pseudomonas aeruginosa [6]. For the same compound, the HC50 in data set [7] was found to be 464 µM.
